NR3A LBD binder – binders of NR3A ligand-binding domain, primary screen, biophysical, differential scanning fluorimetry, uHTS. NR3A LBD differential scanning fluorimetry, Tm shift; 0% = protein alone, 100% = glycine-bound protein. 340,000 tested, 2.5% active. AID 1259313, 2017. Tm shift relative to glycine control, % at 25 µM;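 active = melting temperature shift of at least 10% of the positive control shift, at one fixed dose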
MPTP inh – mitochondrial permeability transition pore inhibitors, primary screen, biochemical, isolated mouse mitochondria, absorbance | 360,000 tested, 1.4% active | Ca2+ swelling absorbance, 30 min | inhibition, % at 10 µM;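 active = inhibition of 50% or more, scaled per plate between neutral and stimulator controls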;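 also: 0% = DMSO wells given calcium and 100% = 1 mM EGTA wells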
proCasp3 act – activators of human procaspase-3 D3A mutant, primary screen, biochemical, absorbance, PC-3 D3A mutant, single concentration; Caspase-3 (Homo sapiens), P42574; 330,000 tested, 0.11% active; activation, % at 8.5 µM; recombinant procaspase-3 D3A, Ac-DEVD-pNA absorbance 405 nm; AID 463141, 2010;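 active = activation above the mean of all tested compounds plus 3 SD, cut at about 21% in these data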;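 also: 0% = DMSO alone and 100% = DMSO wells spiked with extra 5 µM PC-3 D3A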
Target sequence (P42574 whole entry D9A/D28A/D175A): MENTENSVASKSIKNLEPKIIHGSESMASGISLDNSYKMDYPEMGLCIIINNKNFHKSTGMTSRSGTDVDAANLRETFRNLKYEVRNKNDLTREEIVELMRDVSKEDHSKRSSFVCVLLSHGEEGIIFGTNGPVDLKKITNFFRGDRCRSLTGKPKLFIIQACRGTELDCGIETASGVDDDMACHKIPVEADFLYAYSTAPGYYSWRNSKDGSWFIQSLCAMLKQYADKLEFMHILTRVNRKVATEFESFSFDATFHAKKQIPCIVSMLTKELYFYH
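Compound: 8.5 µM single point, 0.8% DMSO / Material: Autoprocessing-dead procaspase-3 D3A mutant enzyme / Timing: 1 h preincubation plus 2 h reaction at 25 °C / Medium: Zinc-free HEPES/NaCl buffer with 0.01% Triton X-100 at pH 7.4 / Technique: 405 nm absorbance of p-nitroaniline, reads at 0 and 120 min / Repeats: one well per compound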
proCasp7 act – procaspase-7 activators, primary screen, counter-screen for procaspase-3 activator project, biochemical, absorbance, HTS, human. 330,000 tested, 0.093% active. Caspase-7 (Homo sapiens), P55210. recombinant procaspase-7, Ac-DEVD-pNA absorbance 405 nm; D23A/D198A/D206A triple mutant, cannot self-cleave; scale: DMSO 0, 5 µM enzyme 100. activation, % at 8.5 µM;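 active = percent activation above the screen-wide mean plus 3 SD, cut at about 25% in these data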
Target sequence (P55210 whole entry D23A/D198A/D206A): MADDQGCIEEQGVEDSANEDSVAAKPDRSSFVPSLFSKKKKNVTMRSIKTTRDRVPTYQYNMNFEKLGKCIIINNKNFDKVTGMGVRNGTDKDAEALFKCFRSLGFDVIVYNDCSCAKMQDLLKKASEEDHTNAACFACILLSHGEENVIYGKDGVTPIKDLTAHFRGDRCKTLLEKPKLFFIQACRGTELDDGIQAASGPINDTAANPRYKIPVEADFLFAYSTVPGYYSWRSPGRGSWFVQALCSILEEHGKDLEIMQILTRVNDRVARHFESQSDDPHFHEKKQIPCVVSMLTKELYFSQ
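signal = Epi-absorbance of released pNA at 405 nm, two timepoints | assay system = Uncleavable procaspase-7 mutant enzyme | reagent = Ac-DEVD-pNA substrate, 400 µM as added | times = 1 h enzyme–compound preincubation and 2 h substrate reaction, both 25 °C | benchmarks = low DMSO alone, high DMSO plus 5 µM PC-7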
aDG glyco up – activators of alpha-DG glycosylation, primary screen, uHTS, Pro5-aDG cells, AlphaScreen; AID 624168, 2012; activation, % at 10 µM; alpha-DG glycosylation AlphaScreen (IIH6); 0% Pro5, 100% B10-LARGE cell signal; 360,000 tested, 0.22% active;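 active = activation of at least 8% versus controls, or a plate z-score of at least 8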;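 also: Pro5 are CHO cells carrying HIG-tagged alpha-DG that lacks glycosylation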
MPTP counter – fluorescence retest of MPTP screen hits in isolated mitochondria, single concentration; AID 624504, 2012; inhibition, % at 10 µM; 5,000 tested, 78% active; shares compounds with MPTP inh; membrane potential, Rhodamine 123 fluorescence; in the data active = inhibition above about 22%;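 also: 0% = DMSO vehicle and 100% = positive control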
MPTP abs DR – mitochondrial permeability transition pore inhibitors, dose response, biochemical, absorbance, uHTS hits. shares compounds with MPTP inh. isolated mitochondria swelling. IC50, µM. 780 tested, 58% active; in the data active = IC50 below about 20 µM
MPTP cs DR – fluorescent counter-screen in isolated mitochondria, dose response, counter-screen for MPTP inhibitor project, biochemical, fluorescence, uHTS hits | shares compounds with MPTP inh | isolated mitochondria counterscreen, fluorescence read-out | IC50, µM | 780 tested, 49% active | AID 651564, 2012; in the data active = IC50 below about 80 µM
Active calls of the source: *; i = inactive; · = no result given. Shown are actives, neighbours in structure and some others; about 3.7% of the full set was active somewhere.

SMILES	NR3A LBD binder	MPTP inh	proCasp3 act	proCasp7 act	aDG glyco up	MPTP counter	others
COCCN(CCOC)Cc1cc(=O)oc2ccc3ccccc3c12	·	-0.6	·	·	0.1	·
O=[N+]([O-])c1ccc(NC(=S)NCCc2ccc(F)cc2)cc1	30.2*	99.5*	2.3	0.0	0.2	80.9*
N#C/C(=N\Nc1ccc([N+](=O)[O-])cc1)C(N)=S	9.1	85.8*	-20.7	-29.4	-0.2	62.0*
S=C(Nc1cccc(Br)c1)c1ccccc1	-5.7	53.1*	-5.9	6.6	-0.4	71.4*
CC1Sc2ccc(S(=O)(=O)N3CCC(C(=O)Nc4ccc(Cl)cc4)CC3)cc2NC1=O (configuration not stated)	9.5	98.7*	2.2	-0.3	3.7	99.8*
Cc1cc(/C=N/n2cnnc2)c(C)n1-c1ccc(OCc2ccccc2F)cc1	-3.9	98.2*	-0.2	-4.1	5.9*	95.8*
CCCc1ccc(C(O)c2ncc(-c3ccccc3)[nH]2)cc1 (configuration not stated)	·	1.6	·	·	-0.3	·
CN1CCN(c2ccccc2NC(=O)c2ccc(OCc3ccccc3)cc2)CC1	-2.5	78.0*	-5.2	-2.0	1.2	-10.3	MPTP abs DR=9.43*;MPTP cs DR=>80
O=C1c2ccccc2C(Nc2cccc(C(F)(F)F)c2)N1Cc1ccco1 (configuration not stated)	-6.3	63.2*	7.0	-7.9	1.3	32.7*
N#CC1=C(N)Oc2n[nH]c(-c3ccncc3)c2C1c1ccsc1 (configuration not stated)	0.5	-0.5	-12.0	0.6	0.0	·
O=[N+]([O-])c1ccc2nc(Cl)nc(-c3ccccc3)c2c1	1.8	1.1	·	·	0.0	·
CN1CCN(S(=O)(=O)c2cccc(C(=O)N(C)CC(=O)Nc3ccc(F)c(F)c3F)c2)CC1	1.0	0.4	5.4	-10.3	0.0	·
Cc1cc(C(=O)N2CCC2(C)C(=O)Nc2cc(C(C)(C)C)nn2C)nn1C (configuration not stated)	·	0.1	·	·	-0.2	·
N#C/C(=N\Nc1ccc(S(=O)(=O)N2CCCCCC2)cc1)C(N)=S	7.4	96.5*	-30.8	-23.8	-0.7	90.8*
CSc1ccc(NC(=O)C2(C)CCN2C(=O)Cc2ccc(C(C)(C)C)cc2)cc1 (configuration not stated)	·	-0.5	·	·	0.3	·
C[C@H]1c2cccc(O)c2C(O)=C2C(=O)C3(O)C(O)=C(C(N)=O)C(=O)[C@@H](N(C)C)[C@@H]3[C@@H](O)[C@@H]21 (some centres not stated)	2.0	85.0*	-5.8	-3.1	0.2	-0.4
COc1ccc(-c2nc(N3CCN(C)CC3)sc2-c2ccc(OC)cc2)cc1	-1.7	74.3*	8.7	-1.3	-0.3	-18.0	MPTP abs DR=i;MPTP cs DR=>80
COc1ccccc1C(=O)NNC(=O)c1cccc(Cl)c1	-2.4	0.6	5.8	0.3	0.6	·
O=P(O)(Cc1ccccc1)c1ccccc1	·	-0.3	·	·	0.1	·
O=c1oc2c(-c3cccc(F)c3)cc(O)cc2s1	2.0	83.9*	-28.7	-34.8	0.0	85.4*
Cc1ccc(-c2noc(CCC(=O)NCCCN3CCN(c4ccc(F)cc4)CC3)n2)cc1	-3.8	93.0*	-4.6	-12.4	3.2	7.9	MPTP abs DR=6.97*;MPTP cs DR=28.4*
Cc1ccc(-c2nc3cccnc3o2)cc1NC(=O)COc1ccc(C(C)(C)C)cc1	-8.0	85.2*	2.9	-6.2	0.4	22.8*
COc1ccc(C(CNC(=O)c2ccc(S(=O)(=O)Nc3ccccc3OC)cc2)N2CCCC2)cc1 (configuration not stated)	1.7	-0.6	·	·	0.1	·
COC(=O)c1ccc(NC(=O)Nc2ccc(F)cc2F)cc1	5.4	85.8*	-2.0	7.0	0.1	95.6*
COc1ccccc1OCCNC(=O)Nc1ccc(Br)cc1	-4.1	84.7*	-0.3	-1.1	0.1	81.7*
SMILES	NR3A LBD binder	MPTP inh	proCasp3 act	proCasp7 act	aDG glyco up	MPTP counter	others
CC1CCN(S(=O)(=O)c2nnc(NC(=O)c3cccc(Cl)c3)s2)CC1	14.1*	82.7*	3.7	7.7	0.9	78.6*
Cc1ccc2nc(C(Cl)(Cl)Cl)nc(N/N=C/c3ccc([N+](=O)[O-])cc3)c2c1	-0.9	94.4*	·	·	0.8	9.5	MPTP abs DR=i;MPTP cs DR=11.4*
COCCC1CCCCN1C(=O)c1cc(COc2ccc(-n3cncn3)cc2)on1 (configuration not stated)	1.1	92.5*	-3.2	-2.5	3.2	100.2*
COc1cc(/C=C/c2ccc3cccc([N+](=O)[O-])c3n2)ccc1OCC#N	9.5	2.6	3.0	-1.0	-0.2	·
CC(C)(C)OC(=O)N1CCC(NC(=O)c2[nH]cnc2C(=O)Nc2ccccc2)CC1	-11.0	-0.1	1.0	7.2	0.3	·
CCc1ccccc1Nc1ccc(C(=O)O)cc1N	0.5	62.2*	-6.2	-9.4	0.2	-3.9	MPTP abs DR=i;MPTP cs DR=>80
Cc1cc(C)cc(OCC(=O)Nc2ccc(-n3cnnn3)cc2)c1	-8.9	-0.2	-9.7	-5.1	0.3	·
CCCC(=O)Nc1c(-c2ccccc2)[nH][nH]c1=O	·	-2.4	·	·	-0.2	·
CCC1CCCCN1CCCNC(=O)C1CCN(Cc2nc(-c3ccc(Cl)cc3)oc2C)CC1 (configuration not stated)	-0.1	61.2*	-3.0	4.5	3.5	-10.8
Cc1ccc2nc(/C(C#N)=C\c3ccc([N+](=O)[O-])o3)[nH]c2c1	-4.7	15.2	8.7	-18.2	-0.5	·
CC(=O)Nc1cccc(-c2ccnc3c2CC(C)(C(=O)Nc2ccc(C(C)C)cc2)O3)c1 (configuration not stated)	·	0.2	·	·	0.4	·
CCCCOc1ccc(/C=C2/Sc3ccccc3C2=O)cc1	6.8	1.4	-14.7	-2.8	0.3	·
O=C(N/N=C/c1ccc(Sc2ccccn2)o1)c1cc2ccccc2cc1O	8.8	67.8*	2.8	0.4	-0.3	35.0*

High-throughput results: PubChem, several laboratories
